# Assay results pooled from the literature.
# Lines come from different studies, so protocols differ.
# Target: Tyrosine-protein kinase Blk (BLK, Homo sapiens, UniProt P51451)
Structure (SMILES),effect on,mode,technique,concentration,measurement,result
Nc1ncc(-c2nc(N3CCOCC3)nc(N3CCOCC3)n2)c(C(F)F)n1,binding,,competition with immobilised ligand,10 µM,remaining binding,70%
O=c1[nH]c2ccccc2n1C1CCN(Cc2ccc(-c3[nH]c4cc5ncnc5cc4nc3-c3ccccc3)cc2)CC1,cell-free assay,,,0.5 µM,remaining signal,106%
C#Cc1n[nH]c2c(-c3cn([C@@H](C)c4ccccn4)c(=O)[nH]c3=O)cc(F)cc12,enzyme activity,inhibitor,,0.1 µM,inhibition,-5.3%
Cn1cncc1[C@](O)(COc1ccc(C#N)cc1-c1ccc(OC(F)(F)F)cc1)c1ccc(C#N)cc1,cell-free assay,,competition with immobilised ligand,1 µM,remaining binding,90%
Cn1cc(-c2cccc(N3CCc4c(sc5c4CC(C)(C)C5)C3=O)c2CO)cc(Nc2ccncn2)c1=O,enzyme activity,inhibitor,,1 µM,inhibition,-3%
CC(C)(C)c1cc(C=C(C#N)C#N)cc(Br)c1O,enzyme activity,inhibitor,,0.5 µM,remaining activity,97.9%
C#Cc1n[nH]c2c(-c3cn([C@@H](C)c4ccccc4)c(=O)[nH]c3=O)cc(F)cc12,enzyme activity,inhibitor,,0.1 µM,inhibition,-5.4%
COc1ncccc1-c1cnn2ccc(N3CCN(C(=O)OC(C)C)CC3)nc12,binding,,competition with immobilised ligand,1 µM,remaining binding,100%
COc1cc(Nc2ncc(F)c(Nc3ccc4c(n3)NC(=O)C(C)(C)O4)n2)cc(OC)c1OC,binding,,competition with immobilised ligand,10 µM,inhibition,100%
Cc1nn(C)cc1-c1nc2c(N3CCN(Cc4ccc(Cl)cc4)CC3)c(Cl)cnc2[nH]1,binding,,competition with immobilised ligand,1 µM,remaining binding,100%
Cn1cc(-c2cc(F)cc(N3CCn4c(cc5c4CCCC5)C3=O)c2CO)cc(Nc2ccc(N3CCN(C4COC4)CC3)cn2)c1=O,enzyme activity,inhibitor,,0.1 µM,inhibition,14%
